For data set [1], the species on record is Homo sapiens. Put plainly: Cytotoxicity against human GCE28 cells assessed as cell viability at 5 ug/ml measured after 48 hrs using compound suspended in PBS by Prestoblue assay. In kind it is functional, cell-based. A digest of the protocol: (§1)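 Inhibitor either dissolved in DMSO, inkjet-printed into polymer, or suspended in PBS, then diluted in DMEM. Polymer-alone and untreated controls included. Viability read by PrestoBlue after 48 h, mean ± SD.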

The nature of data set [2]: Cytotoxicity against human GCE28 cells derived from central tumor core of GBM patient assessed as reduction in cell viability measured after 48 hrs by Prestoblue assay. The format is functional, cell-based. A digest of the protocol: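 Compounds diluted in DMEM containing 10% FBS and applied for 48 h. Viability read by PrestoBlue. IC50 calculated from three independent experiments, mean ± SE. Two-way ANOVA with Dunnett's multiple comparisons test.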

The species named for data set [3] is Homo sapiens. The data set can be described thus: Induction of apoptotic death in human GIN28 cells assessed as […] at 12.5 uM measured after 48 hrs by Hoechst 33342/propidium iodide staining based fluorescence microscopy analysis. In kind it is functional, cell-based. A digest of the protocol:
(§2)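 Cells dosed 48 h with 12.5 μM inhibitor, with 70% ethanol or DMEM (negative) as controls. Nuclei then double-stained with Hoechst 33342 and propidium iodide and examined by fluorescence microscopy.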

For data set [4], the species on record is Homo sapiens. Put plainly: Cytotoxicity against human GIN28 cells assessed as reduction in cell viability at 5 ug/ml measured after 48 hrs using PVPVA-formulated compound by Prestoblue assay. The format is functional, cell-based. A digest of the protocol:
as §1

The species entered for data set [5] is Homo sapiens. The data set can be described thus: Induction of apoptosis in human GCE28 cells assessed as increase in caspase 3/7 activation at 12.5 uM measured after 48 hrs by CellEvent caspase 3/7 probe based fluorescence analysis. In kind it is functional, cell-based. The essentials:
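Cells exposed 48 h to compounds diluted in 10% FBS DMEM. Activated caspase-3/7 detected with the CellEvent probe. Staurosporine 10.0 μM served as reference inducer. Mean ± SEM (n = 3). Two-way ANOVA with Dunnett's test.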

The nature of data set [6]: Apparent water solubility of the compound in PBS formulated with 900 ug/ml polymer PVPVA at 100 ug/ml by UV-Visible spectral analysis. In kind it is physicochemical. The following applies: buffer.
The species entered for data set [7] is Homo sapiens. Put plainly: Induction of necrosis in human GIN8 cells assessed as induction of nuclear membrane permeability at 12.5 uM measured after 48 hrs by Hoechst 33342/propidium iodide staining based fluorescence microscopy analysis. In kind it is functional, cell-based. A digest of the protocol:
as §2

The species entered for data set [8] is Homo sapiens. The data set can be described thus: Cytotoxicity against human GCE28 cells assessed as reduction in cell viability at 5 ug/ml measured after 48 hrs using Pluronic-F68-formulated compound by Prestoblue assay. The format is functional, cell-based. The essentials: as §1
Data set [9] is filed under the species Homo sapiens. The data set can be described thus: Cytotoxicity against human GCE28 cells assessed as reduction in cell viability at 5 ug/ml measured after 48 hrs using PVPVA-formulated compound by Prestoblue assay. The format is functional, cell-based. The essentials: as §1
For data set [10], the species on record is Homo sapiens. The data set can be described thus: Cytotoxicity against human GIN8 cells assessed as reduction in cell viability at 5 ug/ml measured after 48 hrs using Tween 80-formulated compound by Prestoblue assay. In kind it is functional, cell-based. The essentials: as §1
Data set [11] is described as follows: Additive cytotoxicity against human GIN8 cells assessed as combination index measured after 48 hrs in presence of 2-[[4-(2-phenylethylamino)-1-[styryl]pyrazolo[3,4-d]pyrimidin-6-yl]amino]ethanol by Chou-Talalay assay. The format is functional. A digest of the protocol: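 Each drug pair dosed at a 1:1 molar ratio on the GBM lines and incubated 48 h. CI computed from three independent IC50 experiments (n = 3), reported as mean ± SD.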

The species named for data set [12] is Homo sapiens. The data set can be described thus: Induction of apoptotic death in human GCE28 cells assessed as nuclear fragmentation at 12.5 uM measured after 48 hrs by Hoechst 33342/propidium iodide staining based fluorescence microscopy analysis. The format is functional, cell-based. The essentials:
as §2

The source made the active and inactive calls. The rule behind the calls is not given here.

The IC50 is the concentration needed to halve the response being measured. On to `ClC(Cn1ncc2c(Nc3cccc(Br)c3)nc(SCCN3CCOCC3)nc21)c1ccccc1` (configuration not stated), for which the outcome in the data set filed under Homo sapiens [1] and in the data set listed under Homo sapiens [7] was inactive. Also, the IC50 in data set [2] amounted to 7.2 µM. The result in the data set listed under Homo sapiens [3], in the data set listed under Homo sapiens [4], in the data set filed under Homo sapiens [5], in the data set listed under Homo sapiens [8], in the data set filed under Homo sapiens [9] and in the data set listed under Homo sapiens [10] was Active. Besides, in the data set filed under Homo sapiens [12], the result was Active. In addition, the solubility result in [6] is reported as “Soluble”. Further, the CI in [11] is given as 0.99.
